In ChEMBL document CHEMBL2434820, “Design, synthesis, and biological evaluation of novel 2-ethyl-5-phenylthiazole-4-carboxamide derivatives as protein tyrosine phosphatase 1B inhibitors with improved cellular efficacy” (Eur J Med Chem, 2013):
Active and inactive are the calls of the source. No cut-off for these calls is given here.

Legend:
Type in all cases: cell-based
[1] = target: T1, Tyrosine-protein phosphatase non-receptor type 1 (Homo sapiens) (UniProt P18031); assay: Inhibition of PTP1B (unknown origin) expressed in CHO cells over-expressing human IR assessed as increase in insulin-mediated IR-beta phosphorylation preincubated for 2 hrs followed by insulin challenge for 10 mins by Western blotting analysis
T1 sequence (whole entry): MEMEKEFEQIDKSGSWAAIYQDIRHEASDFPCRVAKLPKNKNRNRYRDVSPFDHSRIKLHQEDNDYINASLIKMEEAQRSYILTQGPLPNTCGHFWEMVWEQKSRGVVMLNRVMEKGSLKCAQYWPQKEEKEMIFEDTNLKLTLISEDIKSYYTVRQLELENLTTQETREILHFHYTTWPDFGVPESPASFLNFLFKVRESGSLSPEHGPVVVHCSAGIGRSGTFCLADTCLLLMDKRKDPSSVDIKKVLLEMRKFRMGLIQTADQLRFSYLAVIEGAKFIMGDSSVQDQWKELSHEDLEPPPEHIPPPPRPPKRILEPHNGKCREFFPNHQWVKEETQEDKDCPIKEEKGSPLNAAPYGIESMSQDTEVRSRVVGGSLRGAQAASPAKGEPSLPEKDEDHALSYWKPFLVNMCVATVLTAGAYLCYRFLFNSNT
How it was run: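 CHO cells overexpressing human IR, grown in Ham's F-12 with 10% FBS at 37 °C, 5% CO2. Cells were serum-starved 2 h, then exposed to compound for 2 h (0.2% DMSO vehicle; 1 mM sodium orthovanadate as positive control). They were then stimulated with 10 nM insulin for 10 min. Lysates were run on 8% SDS-PAGE and immunoblotted with anti-pTyr, using β-actin as the loading control.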

[2] = target: T2, Tyrosine-protein phosphatase non-receptor type 1 (Rattus norvegicus) (UniProt P20417); assay: Inhibition of PTP1B in rat L6 cells assessed as insulin-induced Akt phosphorylation preincubated for 2 hrs followed by insulin challenge for 10 mins by Western blotting analysis
T2 sequence (whole entry): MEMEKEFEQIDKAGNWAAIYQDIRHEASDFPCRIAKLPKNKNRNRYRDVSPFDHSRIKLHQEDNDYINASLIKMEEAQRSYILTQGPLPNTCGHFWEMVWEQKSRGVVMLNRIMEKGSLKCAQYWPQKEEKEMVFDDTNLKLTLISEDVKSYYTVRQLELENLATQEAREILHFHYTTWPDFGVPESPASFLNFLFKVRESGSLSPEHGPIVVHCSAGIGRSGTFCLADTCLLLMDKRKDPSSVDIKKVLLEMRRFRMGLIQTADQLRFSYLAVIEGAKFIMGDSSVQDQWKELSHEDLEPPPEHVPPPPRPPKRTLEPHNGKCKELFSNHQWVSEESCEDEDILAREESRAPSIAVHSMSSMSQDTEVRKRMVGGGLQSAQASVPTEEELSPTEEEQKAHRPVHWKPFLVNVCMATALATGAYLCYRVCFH
How it was run: (§1)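 Rat L6 myoblasts were differentiated in DMEM with 2% FBS and used as myotubes 5–7 days later. They were serum-starved 2 h, treated with compound 2 h (0.2% DMSO vehicle), then given 10 nM insulin for 10 min. Lysates were run on 8% SDS-PAGE and immunoblotted for phospho-Akt (Ser473), with β-actin as loading control.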

[3] = target: T2, Tyrosine-protein phosphatase non-receptor type 1 (Rattus norvegicus); assay: Inhibition of PTP1B in rat L6 cells assessed as insulin-stimulated 2-deoxy-[3H]-deoxy-glucose uptake at 20 uM preincubated for 2 hrs followed by insulin challenge for 30 mins
How it was run: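 Differentiated L6 myotubes were serum-starved 2 h, treated with compound, then stimulated with 10 nM insulin for 30 min. Cells were washed in HEPES-buffered saline, pH 7.4, and incubated 15 min with 2-deoxy-[3H]-glucose. After ice-cold PBS washes they were lysed in 0.1% Triton X-100 and radioactivity was counted. Data are averages of at least three independent replicates.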

[4] = target: T2, Tyrosine-protein phosphatase non-receptor type 1 (Rattus norvegicus); assay: Inhibition of PTP1B in rat L6 cells assessed as insulin-induced Akt phosphorylation at 20 uM preincubated for 2 hrs followed by insulin challenge for 10 mins by Western blotting analysis in presence of wortmannin
How it was run: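 Differentiated L6 myotubes were pretreated with 250 nM wortmannin to block PI3K. They then received 20 μM compound for 2 h and were stimulated with or without 10 nM insulin. Akt phosphorylation was read by immunoblot of lysates with anti-phospho-Akt (Ser473).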

[5] = target: T2, Tyrosine-protein phosphatase non-receptor type 1 (Rattus norvegicus); assay: Inhibition of PTP1B in rat L6 cells assessed as insulin-induced Akt phosphorylation at 5 to 10 uM preincubated for 2 hrs followed by insulin challenge for 10 mins by Western blotting analysis; how it was run: as §1

inhibition [1]: Dose-dependent effect
inhibition [2]: Dose-dependent effect
inhibition [3]: 86%
inhibition [4]: inactive
inhibition [5]: Active
SMILES: O=C(CCc1c[nH]c2ccccc12)N[C@@H](Cc1ccc(OCc2ccccc2)cc1)c1nc(C(=O)Nc2cc(F)ccc2C(=O)O)c(-c2ccccc2)s1
